Only some compounds are listed: those with a hit (about 2.1% of all), similar ones and a draw of the others.
CXCR6 inh: CXCR6 (human) receptor inhibition | inhibition, % at 20 µM | AID 602244 | O00574 | 360,000 compounds, 0.36% hits | CHO-K1 PathHunter CXCR6 beta-arrestin, luminescence; in the data active = inhibition above about 34%, passing the limit was not always enough;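 note: antagonist mode with CXCL16 agonist at 10 nM final; 0% = 10 nM CXCL16 with DMSO and 100% = unstimulated wells without agonist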
APJ antag: APJ receptor antagonism; P35414; AID 2521; 330,000 compounds, 0.32% hits; CHO-K1 APJ beta-arrestin complementation, luminescence; inhibition, % at 20 µM;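 active = inhibition above about 40% at 20 µM, limit read from the data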;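 note: cells challenged with 10 nM apelin-13 agonist together with compound; plate controls were apelin-13 plus DMSO wells for no effect and DMSO wells lacking apelin-13 for full effect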
Target sequence (P35414 whole entry, looked up): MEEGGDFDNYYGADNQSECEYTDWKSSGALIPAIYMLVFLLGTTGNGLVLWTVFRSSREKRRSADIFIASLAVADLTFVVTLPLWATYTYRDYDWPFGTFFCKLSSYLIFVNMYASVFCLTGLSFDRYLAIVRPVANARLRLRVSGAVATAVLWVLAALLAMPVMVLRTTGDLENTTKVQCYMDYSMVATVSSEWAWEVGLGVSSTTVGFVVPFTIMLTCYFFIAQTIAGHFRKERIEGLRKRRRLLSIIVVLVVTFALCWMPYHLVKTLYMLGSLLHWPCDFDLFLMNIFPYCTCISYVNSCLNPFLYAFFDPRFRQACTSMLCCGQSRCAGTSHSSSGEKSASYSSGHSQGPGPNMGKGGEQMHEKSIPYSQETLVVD
APJ agonist: APJ receptor agonism | activation, % at 20 µM | P35414 | CHO-K1 APJ PathHunter beta-arrestin, luminescence; 0% DMSO wells, 100% apelin | 330,000 compounds, 0.11% hits | AID 2520;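 active = activation more than six SD over the plate average, tested at 20 µM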;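 note: 0% = DMSO alone and 100% = apelin-13 at 10 nM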
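Test system – PathHunter CHO-K1 APJ (AGTRL-1) beta-arrestin reporter cells · Input – 1000 cells/well · Compound – single test compound dose, 20 µM final, 1% DMSO · Times – compound stimulation 90 min at 25 °C, detection 60 min · Technique – beta-gal luminescence · Read-out basis – APJ–arrestin association signal · Control set – negative DMSO alone, positive Apelin-13 at 10 nM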
HTR2A ag: agonists of mouse serotonin 5-HT2A receptor (HTR2A); P35363; CHO-K1 mHTR2A beta-arrestin complementation, luminescence; percent of 30 µM serotonin response; activation, % at 7.6 µM; 360,000 compounds, 0.66% hits; AID 624169;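 active = activation above a run cutoff, the mean activation of all tested compounds plus 3 SD, cut at about 14% in these data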;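 note: 0% = plate median of compound wells and 100% = 30 µM serotonin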
CCR6 antagonist: blocks CCL20-driven beta-arrestin recruitment at human CCR6; CHO-K1 CCR6 PathHunter beta-arrestin, luminescence, CCL20-stimulated; inhibition, % at 20 µM; 340,000 compounds, 0.49% hits; AID 493098;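 active = compounds whose inhibition of the agonist-driven luminescence signal at 20 µM reaches about 50%, limit read from the data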;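 note: cells stimulated with CCL20 at 14 nM final; plate controls were DMSO with CCL20 for no effect and DMSO without agonist for full effect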
EBI2 block: EBI2 (human) antagonism; P32249; EBI2 beta-arrestin recruitment, luminescence, 7a,25-OHC stimulated; inhibition, % at 5 µM; 360,000 compounds, 0.81% hits; AID 651636; in the data active = inhibition above about 38%;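 note: enzyme fragment complementation signal reports receptor beta-arrestin coupling in cells; 0% = agonist plus DMSO wells and 100% = wells without agonist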
* hit, by the source's call; · = no result shown.

SMILES	CXCR6 inh	APJ antag	APJ agonist	HTR2A ag	CCR6 antagonist	EBI2 block
CSc1ncccc1C(=O)OCC(=O)c1cc2ccccc2o1	33.7	22.4	-12.0	2.0	50.4*	4.4
CC(C)(C)c1cnnn1-c1ccc(C(=O)CCl)cc1	12.4	19.5	-3.8	-2.8	64.6*	7.8
Cc1[nH]n(-c2nc(-c3ccc(Cl)cc3)cs2)c(=O)c1N=Nc1ccc(O)cc1	23.9	23.5	-3.8	-0.9	25.0	51.2*
Brc1ccc2c(c1)CN1CCCC1=N2	5.6	1.4	-2.7	2.9	-0.9	-1.4
O=C(c1ccc(Cl)cc1)N1CCCC(C(=O)N2CCCCC2)C1 (centres undefined)	-14.1	6.8	-2.5	3.2	0.9	-1.9
CCc1nc2ccc(C(=O)NCCOc3ccc(OC)cc3)cn2c1N(C)C(=O)C1CCCCC1	2.6	·	·	1.8	·	26.8
COc1cc(C(C#N)N2N=C(c3ccccc3)CC2c2ccccc2)ccc1O (centres undefined)	7.6	-3.3	-3.6	0.2	4.4	1.6
CCc1ccc(S(=O)(=O)/N=C2/C=C(Sc3ncn[nH]3)C(=O)c3ccccc32)cc1	54.5*	·	·	6.5	·	3.4
Cc1ccc(S(=O)(=O)N2CCOCC2)cc1C(=O)OC1CCOC1=O (centres undefined)	9.1	12.4	-2.9	-0.6	7.7	-14.4
CCN1CCN(CC(=O)Nc2ccc3c(c2)OCO3)C(=O)C1=O	-7.2	-4.6	-0.7	23.2*	1.6	-5.0
COc1ccc(NC(=O)c2cc(S(=O)(=O)N3CCc4ccccc43)cn2C)c(OC)c1	-4.2	6.3	1.9	2.8	8.8	66.3*
O=C(C(=O)N1CCC(Cc2ccccc2)CC1)c1ccccc1	·	·	·	-9.7	·	0.8
COc1ccc(S(=O)(=O)NCc2cccnc2)c(Cl)c1Cl	-0.3	·	·	6.6	·	-9.1
Cc1nc(NC(=O)CSc2ccccc2N)sc1C	·	-10.3	3.9	·	11.0	·
CC1CCCN(CCC(=O)Nc2ccc(F)c(F)c2)C1 (centres undefined)	-0.7	14.8	-4.4	-4.9	4.7	-10.3
Cc1ccc(C(=O)ONc2ccc(N=NC(=O)c3ccccc3O)cc2)cc1	27.9	34.8	-10.1	3.1	55.9*	11.5
COc1ccc(/C=N/c2sc3c(c2C#N)CCN(Cc2ccccc2)C3)c(O)c1	·	20.5	-2.9	·	·	·
Cc1c(N=NC2=C(O)CC(C)(C)CC2=O)c(=O)n(-c2ccccc2)n1C	60.6*	16.3	-3.9	2.4	·	-3.0
COc1cccc(CNc2cc(CSc3ccc(Cl)cc3)nc(C)n2)c1	-0.5	12.5	-2.6	-6.6	10.6	49.2*
O=C(Nc1cccc(F)c1)C1CCN(C(=O)NCc2ccccc2)CC1	2.7	4.5	-1.7	-3.1	13.3	3.5
O=C(NC1CCCCCCC1)c1ccccc1O	-4.7	11.8	-1.3	1.1	9.7	-17.9
CC(C)(C)c1ccc(/C=C/C(=O)N2CCCCC2)cc1	0.1	·	·	-0.3	10.0	1.3
COC(CNC(=O)c1cc(C(=O)c2c(-c3c(Cl)cccc3Cl)noc2C)c[nH]1)OC	70.6*	-5.7	3.2	-8.7	23.2	5.2
CN(N=Nc1ccc([N+](=O)[O-])cc1)c1ccccc1	-6.7	16.5	-1.7	0.5	10.8	1.8
Cc1onc(-c2ccccc2Cl)c1C(=O)N1C=CC(C(F)(F)Cl)=NCC1	-5.8	16.8	-0.5	23.9*	8.8	-6.5
SMILES	CXCR6 inh	APJ antag	APJ agonist	HTR2A ag	CCR6 antagonist	EBI2 block
CCOC(=O)c1cnc(-n2nc(C)cc2C)nc1NC(C)c1ccccc1 (centres undefined)	29.2	24.8	-6.1	-7.8	41.2	51.1*
CCN(CC)c1ccc(/C=C2/SC(=O)N(C(C)C)C2=O)o1	24.2	·	·	-1.6	45.5	42.2*
Cc1ccc(NC(=O)CSc2nc3c(c(=O)[nH]2)CCC3)c(C)c1	1.2	13.5	-0.1	4.5	7.1	-4.5
Cc1ccc(S(=O)(=O)N2CCN(C(=O)COC(=O)COc3ccc(Br)cc3)CC2)c(C)c1	4.8	·	·	9.9	-10.1	-9.6
O=C(O)CSc1nc(C(F)(F)F)cc(=O)n1-c1ccccc1	-2.9	3.6	-3.2	17.0*	-3.0	0.0
CC(=O)c1c(N)[nH]c(-c2ccccc2)nc1=S	16.5	23.8	-8.7	-5.6	56.5*	0.1

Assay outcomes: PubChem, several laboratories
